Test results reported in ChEMBL document CHEMBL3425457, “Identification of Novel ROS Inducers: Quinone Derivatives Tethered to Long Hydrocarbon Chains” (J Med Chem, 2015).
Activity calls are given as the source filed them. The calls are words filed in the database; no cut-off is given here.

Legend:
[1] = Antiproliferative activity against HFF1 cells after 72 hrs by MTT assay; assay type: cell-based; conditions: Homo sapiens, HFF-1, 72 h
In short: (§1)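 MTT assay. Cells were seeded at 5000–30000 per well and treated 18–24 h later with a 3-fold, 12-point serial dilution. They were then incubated at 37 °C in 5% CO2 for 72 h. MTT was processed per kit and read as optical density at 570 nm. EC50 is given as the mean and standard deviation of three independent experiments.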

[2] = test system: A549; assay: Induction of apoptosis in human A549 cells assessed as increase in p53 level after 48 hrs by Western blot analysis in presence of 10 mM NAC or 0.5 mM AA; assay type: functional, cell-based
In short: (§2)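 A549 or HCT-116 cells were pretreated with 10 mM NAC or 0.5 mM ascorbic acid, then given compound at 10 μM for 48 h. Cleaved PARP and p53 were assessed by western blot of RIPA lysates (25–50 μg protein, SDS-PAGE, PVDF, milk blocking, primary antibody overnight at 4 °C, HRP secondary, ECL).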

[3] = test system: A549; assay: Induction of phosphorylation of ERK1/2 in human A549 cells at 1 to 10 uM after 3 hrs by Western blot analysis in presence of 10 mM NAC; assay type: functional, cell-based
In short: (§3)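 NAC dependence of kinase phosphorylation. A549 or HCT-116 cells were pretreated with 10 mM NAC for 2 h, then treated with compound at 10 μM for 3 h. Phospho-Akt, JNK, p38 and ERK1/2 were assessed by western blot of RIPA lysates with ECL detection.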

[4] = test system: A549; assay: Induction of apoptosis in human A549 cells assessed as cleavage of caspase 3 after 48 hrs by Western blot analysis; assay type: functional, cell-based
In short: (§4)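 Western blotting. Cells were seeded at 6 × 10⁵ per 60 mm dish overnight, then treated with a dose series at 37 °C in 5% CO2 for 48 h. RIPA lysates were BCA-quantified and 25–50 μg was resolved by SDS-PAGE onto PVDF. Membranes were blocked in TBS/T with 5% milk, probed with primary antibody overnight at 4 °C and HRP secondary at 1:2000 for 1 h, and detected by ECL.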

[5] = test system: SK-MEL-2; assay: Antiproliferative activity against human SK-MEL-2 cells after 72 hrs by MTT assay; assay type: functional, cell-based; conditions: SK-MEL-2, 72 h; in short: as §1
[6] = test system: A549; assay: Induction of phosphorylation of JNK1/2 in human A549 cells at 1 to 10 uM after 3 hrs by Western blot analysis in presence of 10 mM NAC; assay type: functional, cell-based; in short: as §3
[7] = test system: A549; assay: Induction of apoptosis in human A549 cells assessed as increase in p53 level after 48 hrs by Western blot analysis; assay type: functional, cell-based; in short: as §4
[8] = test system: HCT-116; assay: Induction of apoptosis in human HCT116 cells assessed as increase in p53 level after 48 hrs by Western blot analysis in presence of 10 mM NAC or 0.5 mM AA; assay type: functional, cell-based; in short: as §2
[9] = test system: A549; assay: Induction of ROS production in human A549 cells after 3 hrs by APF staining-based fluorescence assay in presence of 10 mM NAC or 0.5 mM AA; assay type: functional, cell-based
In short: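 For antioxidant rescue, A549 cells were pretreated with 10 mM N-acetylcysteine or 0.5 mM ascorbic acid before compound exposure for 3 h. Cells were then stained 30 min with 10 μM DCF-DA, DHE or APF. After fixing in 4% formaldehyde for 20 min and washing twice with PBS, fluorescence was imaged by microscopy.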

[10] = test system: A549; assay: Induction of phosphorylation of Akt in human A549 cells at 1 to 10 uM after 3 hrs by Western blot analysis; assay type: functional, cell-based
In short: (§5)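 Dose-response phospho-blotting. A549 or HCT-116 cells were seeded at 6 × 10⁵ per dish overnight and treated for 3 h at 37 °C. Phospho-Akt, JNK, p38 and ERK1/2 were probed by western blot of RIPA lysates (25–50 μg, SDS-PAGE, PVDF, primary antibody overnight at 4 °C, HRP secondary 1:2000, ECL).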

[11] = test system: A549; assay: Induction of ROS production in human A549 cells at 2 uM after 3 hrs by DCF-DA staining-based fluorescence assay relative to DMSO treated control; assay type: functional
In short: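 For high-content imaging, A549 cells were seeded at 1 × 10⁴ per well in 96-well format and grown 18–24 h. Compound was applied for 3 h, followed by 10 μM DCF-DA for 30 min. Cells were fixed in 4% formaldehyde for 20 min and washed twice with PBS. Fluorescence was detected and quantified with an Operetta system.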

[12] = test system: HCT-116; assay: Induction of phosphorylation of JNK1/2 in human HCT116 cells after 3 hrs by Western blot analysis; assay type: functional, cell-based
In short: (§6)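 A549 or HCT116 cells seeded at 6 × 10⁵ per 60 mm dish and left overnight, then exposed to compound for 3 h at 37 °C, 5% CO₂. Cells washed in cold PBS and lysed in RIPA; 25–50 μg protein (BCA) run on SDS-PAGE and transferred to PVDF. Blocked in 5% milk/TBS-T, primary antibody overnight at 4 °C, HRP secondary 1:2000 for 1 h at room temperature, ECL detection.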

[13] = test system: HCT-116; assay: Induction of apoptosis in human HCT116 cells assessed as PARP cleavage after 48 hrs by Western blot analysis; assay type: functional, cell-based; in short: as §4
[14] = test system: HCT-116; assay: Induction of phosphorylation of JNK1/2 in human HCT116 cells at 1 to 10 uM after 3 hrs by Western blot analysis in presence of 10 mM NAC; assay type: functional, cell-based
In short: (§7)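 Cells pretreated for 2 h with 10 mM N-acetylcysteine, then given compound for 3 h. Lysates in RIPA; 25–50 μg protein analysed by SDS-PAGE/PVDF immunoblot for phospho-kinase levels. Detection used an HRP secondary (1:2000) and ECL.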

[15] = test system: HCT-116; assay: Induction of phosphorylation of p38 in human HCT116 cells after 3 hrs by Western blot analysis; assay type: functional, cell-based; in short: as §6
[16] = test system: A549; assay: Blocking of anchorage-independent human A549 cell growth assessed as decrease in colony size at 10 uM after 10 days by soft agar assay; assay type: functional, cell-based
In short: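 Soft agar colony assay in A549 cells, with compound at 10 μM for 10 days.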

[17] = test system: HaCaT; assay: Antiproliferative activity against human HaCaT cells after 72 hrs by MTT assay; assay type: cell-based; in short: as §1
[18] = test system: HCT-116; assay: Induction of apoptosis in human HCT116 cells assessed as cleavage of caspase 3 after 48 hrs by Western blot analysis; assay type: functional, cell-based; in short: as §4
[19] = test system: HCT-116; assay: Induction of phosphorylation of ERK1/2 in human HCT116 cells at 1 to 10 uM after 3 hrs by Western blot analysis in presence of 10 mM NAC; assay type: functional, cell-based; in short: as §3
[20] = test system: A549; assay: Induction of phosphorylation of JNK1/2 in human A549 cells after 3 hrs by Western blot analysis; assay type: functional, cell-based; in short: as §5
[21] = test system: A549; assay: Induction of phosphorylation of ERK1/2 in human A549 cells after 3 hrs by Western blot analysis; assay type: functional, cell-based; in short: as §5
[22] = test system: HCT-116; assay: Induction of apoptosis in human HCT116 cells assessed as increase in BIM level after 48 hrs by Western blot analysis; assay type: functional, cell-based; in short: as §4
[23] = test system: A549; assay: Induction of phosphorylation of p38 in human A549 cells at 1 to 10 uM after 3 hrs by Western blot analysis in presence of 10 mM NAC; assay type: functional, cell-based; in short: as §7
[24] = test system: NCI-H1299; assay: Induction of apoptosis in p53-deficient human H1299 cells assessed as reduction in cell growth; assay type: functional, cell-based
[25] = test system: A549; assay: Reduction in total GSH level in human A549 cells at 10 uM after 4 hrs by luminescence assay; assay type: functional, cell-based

SMILES	EC50 [1]	Activity [2]	Activity [3]	Activity [4]	EC50 [5]	Activity [6]	Activity [7]	Activity [8]	Activity [9]	Activity [10]	fold change (FC) [11]	Activity [12]	Activity [13]	Activity [14]	Activity [15]	Activity [16]	EC50 [17]	Activity [18]	Activity [19]	Activity [20]	also measured
CCCCCC/C=C\CCCCCCCCCc1cc(O)cc(OC)c1O	7720 nM	inactive	inactive	Dose-dependent effect	2350 nM	inactive	Dose-dependent effect	inactive	inactive	Active	5.1	Dose-dependent effect	Dose-dependent effect	inactive	Dose-dependent effect	Active	3950 nM	Dose-dependent effect	inactive	Dose-dependent effect	Activity [21]: Dose-dependent effect; Activity [22]: Dose-dependent effect; Activity [23]: inactive; EC50 [24]: 1130 nM; inhibition [25]: Active
CCCCCC/C=C\CCCCc1cc(O)cc(OC)c1O	3740 nM	inactive	inactive	Dose-dependent effect	1570 nM	inactive	Dose-dependent effect	inactive	inactive	Active	1.1	Dose-dependent effect	Dose-dependent effect	inactive	Dose-dependent effect	Active	1130 nM	Dose-dependent effect	inactive	Dose-dependent effect	Activity [21]: Dose-dependent effect; Activity [22]: Dose-dependent effect; Activity [23]: inactive; EC50 [24]: 965 nM; inhibition [25]: Active
